Source: ChEMBL document CHEMBL4017514, “Discovery of Novel Macrocyclic Hedgehog Pathway Inhibitors Acting by Suppressing the Gli-Mediated Transcription” (J Med Chem, 2017)
Calls of active or inactive are those of the source. The rule behind the calls is not given here.

Experiments:
Mus musculus [1] = species: Mus musculus; assay: Inhibition of hedgehog signaling pathway in mouse Shh Light2 cells harboring Gli2 plasmid assessed as reduction in Gli2-mediated transcriptional activity by luciferase reporter gene assay; type: cell-based
Mus musculus [2] = species: Mus musculus; assay: Inhibition of hedgehog signaling pathway in mouse Shh Light2 cells harboring Gli1 plasmid assessed as reduction in Gli1-mediated transcriptional activity by luciferase reporter gene assay; type: cell-based
Mus musculus [3] = species: Mus musculus; assay: Inhibition of hedgehog signaling pathway in mouse Light2 cells in Shh conditioned medium by Gli-luciferase reporter gene assay; type: cell-based
Method in brief: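 Light II cells (NIH-3T3 stably transfected with Gli-responsive firefly luciferase and Renilla expression vector) stimulated with ShhN conditioned medium. This medium was collected from ShhN-transfected HEK293 cells kept in 0.1% FBS. Firefly luciferase normalized to Renilla. IC50 given as mean ± SD (nM) from three separate experiments.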

Mus musculus [4] = species: Mus musculus; assay: Inhibition of hedgehog signaling pathway in mouse Light2 cells in Shh conditioned medium at 1 uM by Gli-luciferase reporter gene assay relative to control; type: cell-based
Mus musculus [5] = species: Mus musculus; assay: Inhibition of hedgehog signaling pathway in mouse NIH/3T3 cells assessed as downregulation of Shh-induced Gli1 mRNA expression levels at 300 nM after 36 hrs by RT-qPCR analysis; type: cell-based
Method in brief: (§1)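 NIH-3T3 or C3H10T1/2 cells treated as indicated for 36 h, then collected for RT-qPCR of Gli1 and ptch1 mRNA. Data given as mean ± SD.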

Mus musculus [6] = species: Mus musculus; assay: Inhibition of hedgehog signaling pathway in mouse C3H10T1/2 cells assessed as downregulation of Shh-induced Gli1 mRNA expression levels at 300 nM after 36 hrs by RT-qPCR analysis; type: cell-based; method in brief: as §1
Mus musculus [7] = species: Mus musculus; assay: Inhibition of hedgehog signaling pathway in mouse NIH/3T3 cells assessed as downregulation of Shh-induced ptch1 mRNA expression levels at 300 nM after 36 hrs by RT-qPCR analysis; type: cell-based; method in brief: as §1
Mus musculus [8] = species: Mus musculus; assay: Inhibition of hedgehog signaling pathway in mouse C3H10T1/2 cells assessed as downregulation of Shh-induced ptch1 mRNA expression levels at 300 nM after 36 hrs by RT-qPCR analysis; type: cell-based; method in brief: as §1
Homo sapiens [9] = species: Homo sapiens; assay: Inhibition of TNFalpha-induced NFkappaB activation in HEK293 cells at 1 uM after 24 hrs by dual luciferase reporter gene assay; type: cell-based
Method in brief: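 HEK293 cells carrying NF-κB firefly reporter plus Renilla, stimulated with TNF-α and treated for 24 h. Cells lysed for dual luciferase assay, firefly signal normalized to Renilla. Data given as mean ± SD.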

Homo sapiens [10] = species: Homo sapiens; assay: Inhibition of PGE2-stimulated TCF/LEF activity in human LS174T cells at 1 uM measured after 6 hrs by dual luciferase reporter gene assay; type: cell-based
Method in brief: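 LS174T cells carrying TCF/LEF reporter, stimulated with PGE2 and treated for 6 h. Dual luciferase read-out, firefly normalized to Renilla. Data given as mean ± SD.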

Mus musculus [11] = species: Mus musculus; assay: Inhibition of hedgehog signaling pathway in mouse NIH/3T3 cells harboring sufu shRNA assessed as downregulation of Gli1 mRNA expression at 300 nM by RT-qPCR analysis; type: cell-based
Mus musculus [12] = species: Mus musculus; assay: Inhibition of hedgehog signaling pathway in mouse NIH/3T3 cells harboring sufu shRNA assessed as downregulation of ptch1 mRNA expression at 300 nM by RT-qPCR analysis; type: cell-based
[13] = target: Bromodomain-containing protein 4 (Homo sapiens) (UniProt O60885); assay: Inhibition of BRD4 (unknown origin) at 10 uM
Mus musculus [14] = species: Mus musculus; assay: Inhibition of hedgehog signaling pathway in mouse NIH/3T3 cells assessed as reduction in edogenous expression of Gli1 protein by immunoblot analysis; type: cell-based
Method in brief: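 NIH-3T3 cells cultured in 10% FBS were exposed to compound at various concentrations for 24 h. Endogenous Gli1 and Gli2 detected by Western blot.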

Mus musculus [15] = species: Mus musculus; assay: Inhibition of hedgehog signaling pathway in mouse NIH/3T3 cells hoarboring Gli1 plasmid assessed as reduction in ectopic expression of Gli1 protein at 50 to 1000 nM by immunoblot analysis; type: cell-based
Mus musculus [16] = species: Mus musculus; assay: Inhibition of hedgehog signaling pathway in mouse NIH/3T3 cells hoarboring Gli2 plasmid assessed as reduction in ectopic expression of Gli2 protein at 50 to 1000 nM by immunoblot analysis; type: cell-based
Mus musculus [17] = species: Mus musculus; assay: Inhibition of hedgehog signaling pathway in mouse Light2 cells harboring wild type Smo after 36 hrs by Gli luciferase activity; type: cell-based
Method in brief: (§2)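 Light II cells (NIH-3T3 stably carrying Gli-responsive firefly luciferase and Renilla vector) transfected with wild-type, D473H or W535L Smo plasmid. Exposed to compound for 36 h, then dual luciferase assay with firefly/Renilla normalization. IC50 derived and given as mean ± SD.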

Mus musculus [18] = species: Mus musculus; assay: Inhibition of hedgehog signaling pathway in mouse Light2 cells harboring Smo D473H mutant after 36 hrs by Gli luciferase activity; type: cell-based; method in brief: as §2
Mus musculus [19] = species: Mus musculus; assay: Inhibition of hedgehog signaling pathway in mouse Light2 cells harboring Smo W535L mutant after 36 hrs by Gli luciferase activity; type: cell-based; method in brief: as §2
Medulloblastoma cell [20] = assay: Antiproliferative activity against mouse Ptch+/- p53-/- medulloblastoma cells assessed as reduction in cell proliferation after 72 hrs by MTS assay; type: functional, cell-based
Method in brief: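 Tumor cells obtained from ptch+/−;p53−/− medulloblastoma allografts by mechanical mincing and collagenase digestion. Cultured in Neurobasal A with B-27, EGF 20 ng/mL, bFGF 20 ng/mL, nonessential amino acids and N-acetylcysteine 60 μg/mL. Exposed to compounds for 72 h, then proliferation read by MTS assay. Data given as mean ± SD.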

Mus musculus [21] = species: Mus musculus; assay: Inhibition of hedgehog signaling pathway in mouse Ptch+/- p53-/- medulloblastoma cells assessed as reduction in GLI1 mRNA expression at 3 uM by RT-qPCR analysis
Method in brief: (§3)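 ptch+/−;p53−/− medulloblastoma cells kept in Neurobasal A/B-27 medium with EGF and bFGF, then treated. Gli1 and ptch1 mRNA measured by RT-qPCR. Data given as mean ± SD.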

Mus musculus [22] = species: Mus musculus; assay: Inhibition of hedgehog signaling pathway in mouse Ptch+/- p53-/- medulloblastoma cells assessed as reduction in ptch1 mRNA expression at 3 uM by RT-qPCR analysis; method in brief: as §3
Mus musculus [23] = assay: Downregulation of Gli1 mRNA expression level in athymic nude mouse implanted with mouse Ptch+/- p53-/- medulloblastoma cells at 25 to 50 mg/kg, ip bid for 15 consecutive days measured after 4 hrs of last dosage by RT-qPCR analysis; type: functional, organism-based
Method in brief: (§4)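 Same allograft model (n = 5), dosed ip twice daily for 15 days in 0.5% methylcellulose/0.2% Tween-80 suspension. Tumors harvested 4 h after the last dose. Gli1 and ptch1 mRNA quantified by RT-qPCR. Data given as mean ± SD.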

Mus musculus [24] = assay: Downregulation of ptch1 mRNA expression level in athymic nude mouse implanted with mouse Ptch+/- p53-/- medulloblastoma cells at 25 to 50 mg/kg, ip bid for 15 consecutive days measured after 4 hrs of last dosage by RT-qPCR analysis; type: functional, organism-based; method in brief: as §4
Medulloblastoma cell [25] = assay: Induction of apoptosis in mouse Ptch+/- p53-/- medulloblastoma cells implanted in athymic nude mouse at 25 to 50 mg/kg, ip bid for 15 consecutive days by TUNEL assay; type: functional, organism-based
Method in brief: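 Apoptosis in subcutaneous ptch+/−;p53−/− medulloblastoma allografts in nude mice (n = 5), dosed ip twice daily for 15 days. Tumor sections stained by TUNEL and apoptotic cells imaged at 60×.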

COc1ccc(CN2C[C@@H]3CN(S(=O)(=O)c4ccc(Cl)cc4)CC[C@@H]3Oc3c(NC(=O)C4CC4)cccc3C2=O)cc1 (racemic)
inhibition (Mus musculus [1]): Dose-dependent effect | inhibition (Mus musculus [2]): Dose-dependent effect | inhibition (Mus musculus [3]): Dose-dependent effect | inhibition (Mus musculus [4]): 97% | inhibition (Mus musculus [5]): Active | inhibition (Mus musculus [6]): Active | inhibition (Mus musculus [7]): Active | inhibition (Mus musculus [8]): Active | inhibition (Homo sapiens [9]): inactive | inhibition (Homo sapiens [10]): Active | inhibition (Mus musculus [11]): Active | inhibition (Mus musculus [12]): Active | inhibition [13]: inactive | inhibition (Mus musculus [14]): Dose-dependent effect | inhibition (Mus musculus [15]): Active | inhibition (Mus musculus [16]): Active | inhibition (Mus musculus [17]): Dose-dependent effect | inhibition (Mus musculus [18]): Dose-dependent effect | inhibition (Mus musculus [19]): Dose-dependent effect | Activity (Medulloblastoma cell [20]): Dose-dependent effect | inhibition (Mus musculus [21]): Active | inhibition (Mus musculus [22]): Active | Activity (Mus musculus [23]): Active | Activity (Mus musculus [24]): Active | Activity (Medulloblastoma cell [25]): Active
